Experimental data reported in article PMC4292800 (Bioorganic & medicinal chemistry, 2014).
Each block holds one compound with its values, some of them ahead of it.

Columns and labels:
[1] = Oxidation kinetics of 1 into 2 by HPLC; assay type: physicochemical
Method in brief: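 In PBS, alone or with 10 mM H2O2 (a tenfold excess), the test compound's conversion to its oxidised product was followed by reverse-phase HPLC on a C-18 column (Synergi Hydro-RP, 4 μm, 80 Å, 150 × 4.6 mm), and a conversion rate was derived. N-acetylcysteine was then added in limiting amount to mimic cellular thiol addition; the adduct was confirmed by FTMS.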

[2] = system: primary CD34+ normal human blood stem cells; test: MTT cytotoxicity selectivity, normal blood stem cells versus AML cells; assay type: cell-based; conditions: CD34+ normal human blood stem cells vs MA9.3RAS
Method in brief: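 Both cell types get the same MTT assay. AML cells are cultured in IMDM with 20% bovine calf serum; UCB cells in the same medium plus SCF, IL-3, IL-6, Flt-3L and TPO. Cells are seeded at 4 × 10^4/well, held overnight at 37°C, then exposed 48 h to freshly dissolved test compound. Medium is replaced with MTT for 4 h, then DMSO, OD 575 nm. IC50 comes from a four-parameter sigmoid fit (triplicates, repeated twice), and the ratio is normal IC50 over AML IC50.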

[3] = Oxidation of 14 to 14-ox/14-red by HPLC; assay type: physicochemical
Method in brief: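 Oxidation of the test compound to its bicyclic oxidised/reduced products was followed by reverse-phase C-18 HPLC. Under normal atmosphere the reaction was fitted as pseudo-zero-order to give t1/2. Activation used one molar equivalent of hydrogen peroxide, and rate enhancement was estimated from a lower-limit t1/2 against the atmosphere-only reaction.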

conversion of 1 to 2 ([1]; PBS, no exogenous oxidant, in one hour): approximately 50%
SMILES: CN(CC(=O)Nc1cc(O)ccc1O)c1ccccc1 [Compound 1, N-(2,5-dihydroxyphenyl)-2-(methyl(phenyl)amino) acetamide]
rate of conversion of 1 to 2 ([1]; PBS, absence of exogenous oxidant): 0.011 ± 0.002 min^− | rate of conversion of 1 to 2 ([1]; presence of 10 mM H2O2, a tenfold excess): 0.6 ± 0.1 min^− | rate of conversion of 1 into 2 ([1]; with hydrogen peroxide (Figure 2D legend)): 0.6 min⁻¹

SMILES: O=C(COc1ccccc1)Nc1cc(O)ccc1O [Compound 10, N-(2,5-dihydroxyphenyl)-2-phenoxyacetamide]
selectivity factor (ratio of IC50 of normal cells over IC50 of AML cells) [2]: limited selectivity

SMILES: O=C(CSc1ccccc1)Nc1cc(O)ccc1O [Compound 11, N-(2,5-dihydroxyphenyl)-2-(phenylthio)acetamide]
selectivity factor (ratio of IC50 of normal cells over IC50 of AML cells) [2]: limited selectivity

conversion of 14 to its oxidation product ([3]; under argon atmosphere, two hours): 4±3%
SMILES: O=C(CNC1CCCCC1)Nc1cc(O)ccc1O [Compound 14, 2-(cyclohexylamino)-N-(2,5-dihydroxyphenyl)acetamide]
time for conversion of all 14 ([3]; hydrogen peroxide (Figure 3C legend)): less than 0.1 hrs | activation by hydrogen peroxide ([3]; rate enhancement with hydrogen peroxide vs atmosphere): more than 150 fold
